The record followed here is ChEMBL document CHEMBL1132241, “Novel multidrug resistance reversal agents” (J Med Chem, 1999).

A short description of data set [1]: Partition coefficient (logP). The format is physicochemical. As to conditions: octanol/water.
Data set [2] has as its system Mus musculus. Briefly: Relative tumor growth inhibition against human epidermoid carcinoma KB/8.5 implanted subcutaneously only in mice at 8 mg/kg (DOX). The format is functional. The settings on record: route subcutaneous. An outline of the steps:
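KB/8.5 cells grown in RPMI 1640 with 5% fetal calf serum plus colchicine (10 ng/mL), which was removed for two passages. 8 × 10^6 cells were then implanted sc in athymic nude mice. At 100-300 mg tumor mass, mice were grouped 5-10/group. Doxorubicin was given as a single iv dose (8 mg/kg). Tumor mass was measured on day 14, and relative growth was compared with saline control.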

For data set [3], the system named is Mus musculus. Briefly: Percent tumor growth inhibition against human epidermoid carcinoma KB/8.5 implanted subcutaneously in mice at 200 mg/kg of compound along with 8 mg/kg (DOX ) was determined. The format is functional. A digest of the protocol: (§1)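 Athymic nude mice bearing sc KB/8.5 tumors (8×10^6 cells, colchicine withdrawn for two passages), grouped at 100–300 mg tumor mass, 5–10 mice/group. Doxorubicin 8 mg/kg given once iv; reversal agent or placebo given sc 2 h before and 2 h after. Tumor mass on day 14 used for relative tumor growth versus doxorubicin alone; Student t-test on log RTG.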

A short description of data set [4]: In vitro concentration at which 50% of human colon carcinoma cells (S1-B1-20) resistant to bisantrene have survived. In kind it is ADME, cell-based, S1B1-20. As to conditions: S1-B1-20 human colon carcinoma cells resistant to bisantrene, read-out: LD50 (the source's name). An outline of the steps: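 S1-B1-20 cells (LS 174 T-derived S1 clone selected in bisantrene over 12–16 weeks), trypsinized, 20 000 cells/well. Test agent alone in DMSO (≤0.1% final), 0.1–80 µM, 3 days at 37 °C, 7% CO2. Survival by sulforhodamine B read at 540 nm versus untreated cells. Two to four measurement sets were made, and the value is the concentration giving 50% survival from a best-fit curve.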

Data set [5] relates to S1B1-20. Briefly: In vitro concentration required to inhibit tumor activity on subclone of human colon carcinoma cells (S1-B1-20) resistant to bisantrene. In kind it is functional, cell-based. The settings on record: Homo sapiens, S1B1-20. An outline of the steps:
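S1-B1-20 cells (S1 clone of LS 174 T, selected in bisantrene over 12–16 weeks) plated at 20 000 cells/well with or without 20 μM bisantrene, plus test agent 0.1–80 μM from DMSO stock (final DMSO ≤0.1%). 3 days, 37 °C, 7% CO2. Survival by sulforhodamine B at 540 nm. IC50 from best-fit curve of difference score (survival alone minus survival with bisantrene) at 50; 2–4 sets of measurements.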

In data set [6] the test system is Mus musculus. Briefly: Percent increase in mean life span relative to treatment with an equivalent dose of vincristine alone at 12.5 mg/kg in mice with vincristine-resistantmurine leukemia P388/VCR cells. In kind it is functional. An outline of the steps:
(§2)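 CDF1 mice were implanted ip with 1 × 10^6 P388/VCR cells. Agent and 0.2 mg/kg vincristine were given simultaneously ip once daily, days 1–7. Mean survival over up to 30 days was compared with vincristine alone at an equivalent dose, giving % increase in life span. Student t-test was applied to mean survival time.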

The test system of data set [7] is Mus musculus. Briefly: Percent increase in mean life span in mice infected with leukemia P388/VCR, at 12.5 mg/Kg dose. The format is functional. An outline of the steps:
(§3)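 CDF1 mice (groups of 10–15) were implanted ip with 1 × 10^6 P388/VCR cells. Agent plus 0.2 mg/kg vincristine were given together ip once daily on days 1–7, starting 1 day post-implant, in cremophor/ethanol or propylene glycol/ethanol vehicle. Survival was recorded to 30 days. Result is the % increase in mean life span versus placebo control.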

The test system of data set [8] is Mus musculus. Briefly: Percent increase in mean life span when 0.2 mg/kg vincristine was administered ip once daily on days 1-7, in mice infected with leukemia P388/VCR. In kind it is functional. Also on record: concentration or dose not given beside the values. As to conditions: route intraperitoneal. An outline of the steps:
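CDF1 mice bearing ip P388/VCR (1 × 10^6 cells) received 0.2 mg/kg vincristine ip once daily on days 1–7. Mean survival to 30 days was expressed as % increase in life span relative to placebo control.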

Data set [9] relates to Mus musculus. Briefly: Percent increase in mean life span relative to treatment with an equivalent dose of vincristine alone at 25 mg/kg in mice with vincristine-resistantmurine leukemia P388/VCR cells. In kind it is functional. An outline of the steps: as §2
For data set [10], the system named is Mus musculus. Briefly: Percent increase in mean life span in mice infected with leukemia P388/VCR, at 25 mg/Kg dose. In kind it is functional. A digest of the protocol:
as §3

The subject of data set [11] is Mus musculus. Briefly: Percent tumor growth inhibition against human epidermoid carcinoma KB/8.5 implanted subcutaneously in mice at 50 mg/kg of compound along with 8 mg/kg (DOX ) was determined. In kind it is functional. A digest of the protocol: as §1
Data set [12] concerns Mus musculus. Briefly: Percent increase in mean life span relative to treatment with an equivalent dose of vincristine alone at 6.3 mg/kg in mice with vincristine-resistantmurine leukemia P388/VCR cells. In kind it is functional. An outline of the steps: as §2
Data set [13] has as its system Mus musculus. Briefly: Percent increase in mean life span in mice infected with leukemia P388/VCR, at 6.3 mg/Kg dose. The format is functional. A digest of the protocol: as §3
Data set [14] relates to Mus musculus. Briefly: Percent increase in mean life span relative to treatment with an equivalent dose of vincristine alone at 50 mg/kg in mice with vincristine-resistantmurine leukemia P388/VCR cells. The format is functional. A digest of the protocol: as §2
Data set [15] relates to Mus musculus. Briefly: Percent increase in mean life span in mice infected with leukemia P388/VCR, at 100 mg/Kg dose. The format is functional. An outline of the steps: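 CDF1 mice were implanted ip with 1 × 10^6 P388/VCR cells (line passaged in DBA/2 ascites). Agent at 100 mg/kg in Cremophor/ethanol/saline was given ip once daily on days 1–7 without vincristine. Survival was followed to 30 days. Result is the % increase in mean life span versus placebo.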

In data set [16] the test system is Mus musculus. Briefly: Percent increase in mean life span in mice infected with leukemia P388/VCR, at 50 mg/Kg dose. In kind it is functional. An outline of the steps:
as §3

For the molecule `COc1ccc(CC2c3cc(OC)c(OC)cc3CCN2CCCCCC(C#N)(Sc2ccc(C)cc2)c2ccc(OC)c(OC)c2)cc1OC` (stereo unspecified), the logP in data set [1] (read-out: logP) is 7.57. Besides, in [2], the Relative tumor growth stood at 64. Also, the TGI in data set [3] was determined as 58%. The CC50 in [4] was 78.2 µM. The molecule further had an IC50 in [5] of 1.06 µM.
Regarding `COc1ccc2c(c1)CCN(CCCCCC(C#N)(Sc1ccc(C)cc1)c1ccc(OC)c(OC)c1)C2` (stereo unspecified), in data set [1] (read-out: logP), the logP turned out to be 6.64. The ILS at 12.5 mg/kg in [6] was 24%; in data set [7] it was 56%. Besides, in data set [8], the ILS turned out to be 26%. In addition, in [4], the CC50 is 15.7 µM. This molecule displayed an IC50 in [5] of 1.92 µM.
Regarding `COc1ccc(C(C#N)(CCCCCCN2CCc3cc(OC)c(OC)cc3C2)Sc2ccc(C)cc2)cc1OC` (stereo unspecified), the logP in data set [1] (read-out: logP) worked out at 6.71. Besides, the ILS at 12.5 mg/kg in [6] was 23%; in [7], 68%. In addition, the ILS in [8] was found to be 37%. Besides, in data set [4], the CC50 turned out to be 13.5 µM. In [5], this molecule gave an IC50 of 0.3 µM.
The molecule `COc1ccc(C(C#N)(CCCCCCCCCCCN2CCc3cc(OC)c(OC)cc3C2)Sc2ccc(C)cc2)cc1OC` (stereo unspecified) returned a logP in data set [1] of 9.35. Further, the ILS at 25 mg/kg stood at 14% in data set [9] and 42% in data set [10]. Further, the ILS in data set [8] turned out to be 24%. In data set [2], the Relative tumor growth is reported as 39. Besides, the TGI in data set [11] is 61%. Further, the CC50 in data set [4] was 10.8 µM. In addition, in data set [5], the IC50 was 1.74 µM.
For `COc1ccc(C(C#N)(CCCCCCCCN2CCc3cc(OC)c(OC)cc3C2)Sc2ccc(C)cc2)cc1OC` (stereo unspecified), the logP in data set [1] (read-out: logP) was determined as 7.76. Also, the ILS at 6.3 mg/kg in [12] came to 8%; in data set [13], 34%. Also, the ILS in data set [8] worked out at 24%. Besides, the CC50 in data set [4] came out at 11.6 µM. In addition, the midpoint of inhibition in [5], the IC50, lay at 0.36 µM.
Consider `COc1ccc(C(C#N)(CCCN2CCc3cc(OC)c(OC)cc3C2)Sc2ccc(C)cc2)cc1OC` (stereo unspecified), for which the logP in [1] (read-out: logP) was determined as 5.12. Besides, the ILS at 50 mg/kg in [14] amounted to 15%; in data set [16], 73%. Also, the ILS at 100 mg/kg in data set [15] was -3%. Besides, the ILS in [8] was 51%. The molecule further gave a Relative tumor growth in data set [2] of 39. The molecule further had a TGI in [11] of 63%. Further, the CC50 in data set [4] worked out at 24 µM. The same molecule showed an IC50 in data set [5] of 0.46 µM.
Turning to `COc1ccc(C(C#N)(CCCCCN2CCc3cc(OC)c(OC)cc3C2)Sc2ccc(C)cc2)cc1OC` (stereo unspecified), the logP in [1] (read-out: logP) is 6.18. The ILS at 12.5 mg/kg in data set [6] was 33%; in data set [7] it was 83%. Further, the ILS at 100 mg/kg in [15] was -4%. Also, the ILS in data set [8] worked out at 37%. Moreover, in data set [2], the Relative tumor growth is 69. The same molecule yielded a tumour growth inhibition (TGI) in data set [11] of 59%. Besides, the CC50 in data set [4] is 13.6 µM. For the same molecule, the midpoint of inhibition in [5], the IC50, lay at 0.37 µM.
For `COC(=O)C(CCCN1CCc2cc(OC)c(OC)cc2C1)(Sc1ccc(C)cc1)c1ccc(OC)c(OC)c1` (stereo unspecified), in data set [1] (read-out: logP), the logP was found to be 5.54. For the same molecule, the ILS at 50 mg/kg in [14] came out at 11%; in [16], 25%. In addition, the ILS in [8] is 13%. In addition, in data set [4], the CC50 came to 32.8 µM. In [5], the midpoint of inhibition, the IC50, lay at 1.47 µM.
Consider `COc1ccc(C(C#N)(CCCCCN2CCc3cc4c(cc3C2)OCO4)Sc2ccc(C)cc2)cc1OC` (stereo unspecified), for which the logP in [1] (read-out: logP) came to 6.08. In addition, the ILS at 25 mg/kg in data set [9] turned out to be 16%; in data set [10] it was 38%. Further, the ILS in data set [8] amounted to 24%. Further, the CC50 in [4] worked out at 30 µM. Further, the IC50 in data set [5] worked out at 3.09 µM.
